OX1R antag-1: OX1R (HCRTR1) antagonists, primary screen, fluorescence, CHO/OX1R cells, Fluo-8 calcium, orexin A | Fluo-8 calcium fluorescence | inhibition, % at 5 µM | Orexin/Hypocretin receptor type 1 (Homo sapiens), O43613 | hit rate 0.43% among 330,000 | AID 434989, 2010;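 active = inhibition above its plate's threshold, mean inhibition of all tested compounds on the plate plus 3 SD, cut at about 37% in these data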;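 also: 0% = orexin A challenge wells and 100% = SB-334867-A antagonist wells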
GalR3 antagonist: GalR3 antagonists in HEK293 cells, primary screen, cell-based, fluorescence readout; Galanin receptor type 3 (Homo sapiens), O60755; HEK293 GalR3-CNG cAMP membrane potential fluorescence; galR3 body fused to GalR1 C-terminus; inhibition, % at 3 µM; hit rate 0.44% among 360,000;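 active = inhibition above the screen-wide average plus 3 SD, cut at about 13% in these data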;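 also: forskolin and galanin both at EC90 stimulate the cells; cAMP rise reported by CNG channel membrane potential dye signal; 0% = forskolin plus galanin with DMSO and 100% = forskolin alone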
Target sequence (O60755 1-299 limits assumed): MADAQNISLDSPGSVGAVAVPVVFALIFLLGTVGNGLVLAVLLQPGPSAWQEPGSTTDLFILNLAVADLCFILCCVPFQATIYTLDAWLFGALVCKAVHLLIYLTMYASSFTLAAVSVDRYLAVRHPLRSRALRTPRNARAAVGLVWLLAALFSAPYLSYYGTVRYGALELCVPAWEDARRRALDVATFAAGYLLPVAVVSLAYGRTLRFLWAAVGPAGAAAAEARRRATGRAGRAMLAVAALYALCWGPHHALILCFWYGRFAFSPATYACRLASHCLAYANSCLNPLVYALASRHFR
TAAR1 antag: human TAAR1 antagonists, primary screen, Fluo-8 calcium fluorescence, CHO RD-HGA16 cells; Trace amine-associated receptor 1 (Homo sapiens), Q96RJ0; antagonist; inhibition, % at 3 µM; hit rate 1.5% among 360,000;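 active = inhibition above a per-plate cutoff, the mean inhibition of test compounds on that plate plus 3 SD, cut at about 49% in these data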;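 also: 0% = DMSO plus EC80 beta-PEA response and 100% = DMSO alone without agonist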
Target sequence (Q96RJ0 whole entry, looked up): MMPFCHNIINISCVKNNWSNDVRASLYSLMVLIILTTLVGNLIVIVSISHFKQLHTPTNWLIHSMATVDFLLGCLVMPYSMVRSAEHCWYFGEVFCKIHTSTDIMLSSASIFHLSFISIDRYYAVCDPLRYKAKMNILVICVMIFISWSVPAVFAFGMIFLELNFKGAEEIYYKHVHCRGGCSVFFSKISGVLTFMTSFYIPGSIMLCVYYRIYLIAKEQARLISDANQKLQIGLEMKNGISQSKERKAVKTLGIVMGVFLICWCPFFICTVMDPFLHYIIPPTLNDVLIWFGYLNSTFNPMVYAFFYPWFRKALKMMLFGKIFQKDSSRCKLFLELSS
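Assay system: CHO-derived RD-HGA16 cells stably expressing human TAAR1 plus Gα16. Timing: 140 s kinetic read after compound, 140 s after agonist. Technique: kinetic Fluo-8 calcium fluorescence measurement. Measure: % inhibition of agonist calcium response.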
OX1R antag-2: antagonists of human orexin 1 receptor (OX1R). Orexin/Hypocretin receptor type 1 (Homo sapiens), O43613. OX1R-expressing cells, FRET antagonist read-out. inhibition, % at 6.6 µM. hit rate 1.8% among 330,000; in the data active = inhibition mostly above about 38%, no sharp cut-off; inactive = mostly below about 40%;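 also: 0% = agonist challenge alone and 100% = reference antagonist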
CHO parental Ca: ATP-evoked calcium signal inhibitors, parental CHO, primary screen, counter-screen for OX1R antagonist project, cell-based, fluorescence, Fluo-8 calcium dye | parental CHO-K1, ATP-induced calcium, Fluo-8 fluorescence | inhibition, % at 5.6 µM | hit rate 0.63% among 330,000;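 active = inhibition above that plate's mean sample inhibition plus 3 SD, cut at about 26% in these data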;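 also: 0% = ATP-challenged DMSO wells and 100% = DMSO wells without ATP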
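Material – parental CHO cells · Reagent – ATP stimulus · Compound – single nominal dose of 5.6 µM per compound · Detection – Fluo-8 fluorescence · Read-out basis – percent inhibition of calcium signal · Controls – ATP-challenged DMSO wells low, unchallenged DMSO wells high · Repeats – no replicates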
TAAR1 ag: human TAAR1 agonists, primary screen, Fluo-8 calcium fluorescence, CHO RD-HGA16 cells; vehicle wells 0%, saturating PEA agonist 100%; activation, % at 3 µM; hit rate 0.99% among 360,000; AID 624467, 2012;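 active = activation above the mean activation of all test compounds in the run plus 3 SD, cut at about 38% in these data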
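Test system: RD-HGA16 (CHO) cells co-expressing Gα16 and hTAAR1 / Benchmarks: DMSO vehicle as 0%, PEA at EC100 as 100% / Repeats: no replicates (n 1) / Measure: % activation from peak over basal fluorescence ratio, DMSO-to-PEA scaled / Timing: 17-24 h plating, Fluo-8 75 min 37 °C, 30 min RT / Technique: kinetic Fluo-8 calcium fluorescence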
OX1R HTRF conf: OX1R (HCRTR1) antagonists, confirmation, cell-based, HTRF; shares compounds with OX1R antag-2; OX1R-expressing cells, HTRF antagonist assay; inhibition, % at 6.6 µM; hit rate 49% among 1,800; in the data active = inhibition above about 55%;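 also: CHO cells expressing OX1R stimulated with orexin A at about EC80; 0% = agonist challenge alone and 100% = reference antagonist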
CHO-K1 HTRF: signal inhibition in parental CHO-K1 cells, counter-screen for OX1R antagonist project, cell-based, HTRF; HTRF counterscreen; inhibition, % at 6.6 µM; shares compounds with OX1R antag-2; hit rate 48% among 1,800; AID 493232, 2011; in the data active = inhibition above about 17%;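 also: 0% = agonist challenge with vehicle and 100% = vehicle alone without agonist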
Starred values were filed as active, the others as inactive. Most compounds without a hit are left out; they make up all but 4.3% or so of the library.

What do the screens show for `N#Cc1cc2c(=O)n3ccccc3nc2n(CCCn2ccnc2)c1=N`?
OX1R antag-1: -22; GalR3 antagonist: 0; TAAR1 antag: -22; OX1R antag-2: 82*; CHO parental Ca: -4; TAAR1 ag: 2; OX1R HTRF conf: 48; CHO-K1 HTRF: 68*

What do the screens show for `O=C(Nc1ccc2nc(-c3ccc(Br)o3)[nH]c2c1)c1cccs1`?
OX1R antag-1: -23; GalR3 antagonist: -1; TAAR1 antag: 27; OX1R antag-2: 83*; CHO parental Ca: -27; TAAR1 ag: 32; OX1R HTRF conf: 42; CHO-K1 HTRF: 3

What do the screens show for `Cc1ccc2nc3c(cc(C(=O)NCC4CCCO4)c(=N)n3CC3CCCO3)c(=O)n2c1` (stereo not drawn)?
OX1R antag-1: -14; OX1R antag-2: 140*; CHO parental Ca: -10; OX1R HTRF conf: 49; CHO-K1 HTRF: 72*

How did CCC1(O)C(=O)OCc2c1cc1n(c2=O)Cc2cc3cc(O)ccc3nc2-1 (stereo not drawn) do in these assays?
GalR3 antagonist: -4; TAAR1 antag: -8; TAAR1 ag: 1

How did Cc1ccc(NC(=O)C2CCN(C(=O)c3ccccc3C)CC2)nc1 do in these assays?
OX1R antag-1: -29; GalR3 antagonist: -1; TAAR1 antag: -14; OX1R antag-2: 12; CHO parental Ca: 16; TAAR1 ag: 3

What do the screens show for `CCCOc1ccc(C(=O)ON=C2CCN(C)CC2)cc1`?
OX1R antag-1: -18; GalR3 antagonist: 1; TAAR1 antag: -19; OX1R antag-2: 9; CHO parental Ca: -11; TAAR1 ag: 7

How did COC(=O)c1sccc1NC(=O)c1ccc(OC)cc1 do in these assays?
OX1R antag-1: 4; GalR3 antagonist: -6; TAAR1 antag: 7; OX1R antag-2: 89*; CHO parental Ca: -14; TAAR1 ag: 2; OX1R HTRF conf: 68*; CHO-K1 HTRF: 5

How did COC(=O)Nc1nn(-c2ccc(OC)cc2)c(=O)c(C#N)c1C do in these assays?
OX1R antag-1: -1; GalR3 antagonist: 3; TAAR1 antag: -5; OX1R antag-2: 166*; CHO parental Ca: -11; TAAR1 ag: 0; OX1R HTRF conf: 59*; CHO-K1 HTRF: 91*

How did CN(C(=O)c1ccc(NC(=O)Cc2ccc(NC(=O)C3CCCN(C(=O)C4CCC4)C3)cc2)cc1)C1CC1 (stereo not drawn) do in these assays?
OX1R antag-1: 30; GalR3 antagonist: -4; TAAR1 antag: 6; OX1R antag-2: 2; CHO parental Ca: -9; TAAR1 ag: 3

Results for CCc1nc2ccc(C(=O)Nc3nnc(C)s3)cc2nc1CC ?
OX1R antag-1: -14; GalR3 antagonist: 1; TAAR1 antag: 3; OX1R antag-2: 16; CHO parental Ca: -20; TAAR1 ag: 8

What do the screens show for `N#Cc1cc(NCC2CCCO2)c([N+](=O)[O-])cc1C#N` (stereo not drawn)?
OX1R antag-1: -16; GalR3 antagonist: 1; TAAR1 antag: -2; OX1R antag-2: 126*; CHO parental Ca: -1; TAAR1 ag: 0; OX1R HTRF conf: 51; CHO-K1 HTRF: 71*

What do the screens show for `O=[n+]1c2c(n([O-])c3cc(Br)ccc31)CCCC2`?
OX1R antag-1: -13; GalR3 antagonist: 0; TAAR1 antag: -14; OX1R antag-2: 43; CHO parental Ca: -11; TAAR1 ag: 1

Results for COC(=O)Nc1nn(-c2ccc(C)cc2)c(=O)c(C#N)c1C ?
OX1R antag-1: 1; GalR3 antagonist: -5; TAAR1 antag: -5; OX1R antag-2: 137*; CHO parental Ca: -11; TAAR1 ag: 0; OX1R HTRF conf: 56*; CHO-K1 HTRF: 68*

How did CCC1OC(C(C)C)Cc2[nH][nH]c(=O)c21 (stereo not drawn) do in these assays?
GalR3 antagonist: -3; TAAR1 antag: -11; TAAR1 ag: 0

How did CCSc1c(C(=O)NC)ccc2c1C(=O)c1ccccc1C2=O do in these assays?
OX1R antag-1: -14; GalR3 antagonist: -4; TAAR1 antag: -2; OX1R antag-2: 91*; CHO parental Ca: -4; TAAR1 ag: 8; OX1R HTRF conf: 58*; CHO-K1 HTRF: 92*

What do the screens show for `O=C(N=Nc1c(O)[nH]c2ccccc12)c1cccs1`?
OX1R antag-1: 5; GalR3 antagonist: -5; TAAR1 antag: 26; OX1R antag-2: 108*; CHO parental Ca: -16; TAAR1 ag: 0; OX1R HTRF conf: 101*; CHO-K1 HTRF: 18*

Results for c1ccc(CN2CCN(C3CCCSc4ccccc43)CC2)cc1 (stereo not drawn) ?
OX1R antag-1: 8; GalR3 antagonist: -6; TAAR1 antag: -7; OX1R antag-2: 87*; CHO parental Ca: -23; TAAR1 ag: 15; OX1R HTRF conf: 79*; CHO-K1 HTRF: 3

What do the screens show for `CNC(=O)N(O)C1N(/N=C/c2ccc(N(C)C)cc2)C(=S)SC1(C)C` (stereo not drawn)?
OX1R antag-1: -11; GalR3 antagonist: -9; TAAR1 antag: -1; OX1R antag-2: -8; CHO parental Ca: -2; TAAR1 ag: 0

How did Cc1oc(-c2ccccc2F)nc1CS(=O)(=O)CC(=O)NCCCc1ccccc1 do in these assays?
OX1R antag-1: -12; TAAR1 antag: -16; OX1R antag-2: 19; CHO parental Ca: -3; TAAR1 ag: 16

How did Cc1cccn2c(=O)c3cc(C#N)c(=N)n(CCCN4CCOCC4)c3nc12 do in these assays?
OX1R antag-1: -67; GalR3 antagonist: 2; TAAR1 antag: -21; OX1R antag-2: 144*; CHO parental Ca: -16; TAAR1 ag: 2; OX1R HTRF conf: 40; CHO-K1 HTRF: 64*

Results for CCOC(=O)[C@]12CCCC=C1N(Cc1ccccc1)C(=O)[C@H](CC(=O)NCc1ccccc1)C2 ?
GalR3 antagonist: -6; TAAR1 antag: -23; TAAR1 ag: -1

How did Cc1ccc(S(=O)(=O)N2CCN(C(=O)CCC(=O)NCc3cccc(C(F)(F)F)c3)CC2)cc1 do in these assays?
OX1R antag-1: -22; GalR3 antagonist: -2; TAAR1 antag: -2; OX1R antag-2: 15; CHO parental Ca: -10; TAAR1 ag: 2

Compound activity: PubChem BioAssay, The Scripps Research Institute Molecular Screening Center
